Each block holds one compound with its values, some of them ahead of it.
Columns and labels:
SCoR2 [1] = molecular target: T1, SCoR2 (Mus musculus, UniProt Q9JII6); assay type: in vivo; conditions: i.p. 120 mg/kg, 18h
T1 sequence (Q9JII6 1-325): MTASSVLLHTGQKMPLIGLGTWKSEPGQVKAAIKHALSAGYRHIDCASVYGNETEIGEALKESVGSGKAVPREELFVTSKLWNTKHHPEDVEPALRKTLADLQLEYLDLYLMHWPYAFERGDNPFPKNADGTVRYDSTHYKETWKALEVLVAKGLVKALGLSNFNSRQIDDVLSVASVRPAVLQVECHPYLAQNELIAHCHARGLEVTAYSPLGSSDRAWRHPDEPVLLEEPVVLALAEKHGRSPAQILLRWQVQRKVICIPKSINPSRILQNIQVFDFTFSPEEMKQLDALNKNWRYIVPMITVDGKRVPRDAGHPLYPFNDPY
In short: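 Mice received test compound 120 mg/kg i.p. (vehicle DMSO); liver, lung, heart, brain and spleen were harvested 18 h later. Tissues were homogenized in 50 mM phosphate pH 7.0, 150 mM NaCl, 100 μM EDTA/DTPA, clarified at 20,000xg, 4°C, and protein measured by BCA. Lysate started reactions with 200 μM SNO-CoA and 100 μM NADPH in phosphate/EDTA/DTPA buffer; 2 min; triplicate; n≥3.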

AKR1B1 [2] = molecular target: AKR1B1 (Mus musculus, UniProt P45376); experiment: Methylglyoxylate-metabolizing; assay type: in vivo; conditions: i.p. 120 mg/kg, 18h
acute kidney injury = experiment: Ischemia/reperfusion-induced AKI model in mice; assay type: in vivo; conditions: mouse I/R AKI
SCoR2 [3] = molecular target: T1, SCoR2; experiment: SNO-CoA-metabolizing activity in kidneys of treated mice; assay type: in vivo
In short: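 Mice got test compound i.p. with DMSO vehicle or were fed compound-containing diet; SCoR2-knockout mice served as comparators. Kidneys were taken 18 h after a single 20–120 mg/kg dose, or 24 h after I/R surgery done 18 h post-dose. Tissue was homogenized in 50 mM phosphate pH 7.0, 150 mM NaCl, 100 μM EDTA/DTPA, then clarified (20,000xg, 4°C) and BCA-normalized. Lysate started reactions with 200 μM SNO-CoA and 100 μM NADPH; 2 min, triplicate.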

AKR1B1 [4] = molecular target: AKR1B1 (Homo sapiens, UniProt P15121); experiment: Inhibition of methylglyoxylate-metabolizing activity of purified AKR1B1; assay type: biochemical; conditions: ratio of IC50 values
SCoR2 [5] = molecular target: T2, SCoR2 (Homo sapiens, UniProt P14550); experiment: Differential scanning fluorimetry; assay type: binding; conditions: 5 μM SCoR2, 250 μM compound; SCoR2 alone 48.3 (buffer), 48.0 (1% DMSO)
T2 sequence (P14550 1-325): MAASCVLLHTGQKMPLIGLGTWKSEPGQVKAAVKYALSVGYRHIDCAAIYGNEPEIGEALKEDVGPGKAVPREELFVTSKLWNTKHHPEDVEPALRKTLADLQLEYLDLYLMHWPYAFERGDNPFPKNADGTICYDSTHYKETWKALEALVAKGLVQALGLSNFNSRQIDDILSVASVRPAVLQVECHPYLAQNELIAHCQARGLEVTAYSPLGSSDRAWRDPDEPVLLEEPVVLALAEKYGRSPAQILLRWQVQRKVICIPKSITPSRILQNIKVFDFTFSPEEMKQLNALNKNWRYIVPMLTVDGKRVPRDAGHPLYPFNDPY

SCoR2 (AKR1A1) = molecular target: T3, SCoR2 (AKR1A1) (Homo sapiens, UniProt P14550); experiment: Inhibition of DL-glyceraldehyde-metabolizing activity of purified SCoR2; assay type: biochemical; conditions: DL-glyceraldehyde as substrate, in vitro
T3 sequence (P14550 1-325): T2 sequence (P14550 1-325)
In short: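 Initial screen with recombinant human SCoR2 (C-terminal His tag, expressed in E. coli, Ni-NTA purified). The 1 ml cuvette held 20 nM SCoR2, 3 mM DL-glyceraldehyde and varying inhibitor in 50 mM phosphate pH 7.0. NADPH (100 μM) started the reaction, which ran 2 min. NADPH consumption slope was read spectrophotometrically and IC50 was obtained by curve fitting.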

[6] = diet with 125 mg/kg diet for 3 weeks or 12 weeks
[7] = 20 mg/kg i.p. 18 h before surgery, 24 h post-surgery

Structure (SMILES): O=C1NC(=O)C2(N1)c1ccccc1-c1ccc(C3CC3)cc12 (centres unmarked) [5-1]
Activity of SCoR2 in brain (SCoR2 [1]): not in brain | Activity of SCoR2 in heart (SCoR2 [1]): inhibited | Activity of SCoR2 in liver (SCoR2 [1]): inhibited | Activity of SCoR2 in lung (SCoR2 [1]): inhibited | Activity of SCoR2 in spleen (SCoR2 [1]): inhibited | Activity of kidney AKR1B1 (AKR1B1 [2]): did not inhibit | Protection against AKI (acute kidney injury; 120 mg/kg i.p. 18 h before surgery): protected against AKI

Structure (SMILES): O=C1NC(=O)C2(N1)c1cc(F)ccc1-c1ccc(F)cc12 [Imirestat, imirestat]
SNO-CoA-metabolic activity in kidneys following AKI (SCoR2 [3]; 20 mg/kg i.p. 18 h before AKI surgery, 24 h post-surgery): strongly inhibited | SCoR2 activity in the kidney on drug diet (SCoR2 [3]; [6]): potently inhibited | Protection against AKI (acute kidney injury; 20 mg/kg i.p. 18 h before surgery): does not protect against AKI | Blood urea nitrogen (BUN) vs DMSO-treated mice (acute kidney injury; [7]): the same | Serum creatinine vs DMSO-treated mice (acute kidney injury; [7]): the same | Protection against AKI (acute kidney injury; [6]): did not show protection against AKI | Times more potent at AKR1B1 (vs SCoR2) (AKR1B1 [4]): 1.2

Other lines, results leading:

Melting temperature (Tm) of SCoR2, compound alone (SCoR2 [5]): 51.4 °C
Structure (SMILES): NC(=O)C1=CN([C@@H]2O[C@H](COP(=O)(O)OP(=O)(O)OC[C@H]3O[C@@H](n4cnc5c(N)ncnc54)[C@H](OP(=O)(O)O)[C@@H]3O)[C@@H](O)[C@H]2O)C=CC1 [NADPH]

Inhibition of SCoR2 / potency at SCoR2 (in words) (SCoR2 (AKR1A1)): less potent
Structure (SMILES): O=C1NC(=O)C2(N1)c1ccccc1-c1ccccc12 [compound 2]

Inhibition of SCoR2 / potency at SCoR2 (in words) (SCoR2 (AKR1A1)): inhibit
Structure (SMILES): CC(/C=C1\SC(=S)N(CC(=O)O)C1=O)=C\c1ccccc1 [epalrestat, reference compound]

— PMC10416317 (Journal of medicinal chemistry, 2023)
